Source: ChEMBL document CHEMBL1134770, “Novel, potent, and selective phosphodiesterase 5 inhibitors: synthesis and biological activities of a series of 4-aryl-1-isoquinolinone derivatives” (J Med Chem, 2001)

Key:
[1] = biological target: Phosphodiesterase 1 (Rattus norvegicus, UniProt Q63421+Q9EPR9+Q01066); assay: Inhibitory activity against rat heart Phosphodiesterase 1(PDE1); type: protein assay
[2] = biological target: cGMP-specific 3',5'-cyclic phosphodiesterase (Canis lupus familiaris, UniProt O77746); assay: Inhibitory activity against canine lung Phosphodiesterase 5 (PDE5)
How it was run: (§1)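 Boiled, then snake-venom nucleotidase for 30 min at 37 °C, methanol stop, Dowex separation, scintillation counting. IC50 from log concentration-inhibition curve (≥4 points), mean of ≥2 duplicate experiments.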

[3] = biological target: Phosphodiesterase 3 (Canis familiaris); assay: Inhibitory activity against canine heart Phosphodiesterase 3 (PDE3)
[4] = biological target: T1, cGMP-dependent 3',5'-cyclic phosphodiesterase (Bos taurus, UniProt P14099); assay: Inhibition of bovine adrenal gland Phosphodiesterase 2 (PDE2); how it was run: as §1
T1 sequence (P14099 whole entry): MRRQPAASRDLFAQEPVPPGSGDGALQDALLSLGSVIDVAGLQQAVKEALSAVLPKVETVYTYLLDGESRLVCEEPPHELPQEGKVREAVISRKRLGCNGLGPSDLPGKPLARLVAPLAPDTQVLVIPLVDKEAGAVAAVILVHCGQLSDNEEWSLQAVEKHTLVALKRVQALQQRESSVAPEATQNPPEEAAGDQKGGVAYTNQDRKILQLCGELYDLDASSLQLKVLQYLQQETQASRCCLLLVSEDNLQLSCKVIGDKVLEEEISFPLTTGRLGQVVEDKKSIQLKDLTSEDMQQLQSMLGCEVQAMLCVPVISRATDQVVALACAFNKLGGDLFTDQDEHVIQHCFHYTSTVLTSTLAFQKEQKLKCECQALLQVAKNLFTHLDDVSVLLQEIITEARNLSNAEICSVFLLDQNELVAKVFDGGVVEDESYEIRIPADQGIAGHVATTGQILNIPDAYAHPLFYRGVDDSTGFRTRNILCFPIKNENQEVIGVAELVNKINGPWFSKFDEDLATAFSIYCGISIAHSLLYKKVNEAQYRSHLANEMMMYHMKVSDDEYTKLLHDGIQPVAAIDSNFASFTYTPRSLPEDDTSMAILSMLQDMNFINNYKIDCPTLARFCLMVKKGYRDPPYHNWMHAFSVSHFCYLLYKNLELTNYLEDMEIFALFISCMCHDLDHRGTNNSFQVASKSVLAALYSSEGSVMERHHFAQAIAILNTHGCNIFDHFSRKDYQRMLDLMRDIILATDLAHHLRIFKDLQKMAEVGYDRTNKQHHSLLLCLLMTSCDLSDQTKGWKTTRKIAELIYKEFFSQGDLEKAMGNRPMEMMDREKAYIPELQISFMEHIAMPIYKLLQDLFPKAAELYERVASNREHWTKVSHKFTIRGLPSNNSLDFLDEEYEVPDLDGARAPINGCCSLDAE

[5] = biological target: Phosphodiesterase 4 (Canis familiaris); assay: Inhibition of canine lung Phosphodiesterase 4 (PDE4)
[6] = Relaxant effect on isolated rabbit corpus cavernosum; type: functional, tissue-based, Oryctolagus cuniculus; conditions: target entry is the homologue from another species

| IC50 [1] [nM] | IC50 [2] [nM] | IC50 [3] [nM] | IC50 [4] [nM] | IC50 [5] [nM] | EC30 [6] [nM] | SMILES |
| --- | --- | --- | --- | --- | --- | --- |
| > 10000 | > 10000 | > 10000 |  |  |  | COC(=O)c1c(-c2cc(OC)c(OC)c(OC)c2)c2cc(OC)c(OC)cc2c(=O)n1-c1ccc(N(C)C)cc1.Cl |
| 3100 | 380 | > 10000 |  |  |  | COC(=O)c1c(-c2cc(OC)c(OC)c(OC)c2)c2cc(OC)c(OC)cc2c(=O)n1Cc1ccccc1 |
| > 10000 | 170 | > 10000 |  |  |  | COC(=O)c1c(-c2cc(OC)c(OC)c(OC)c2)c2cc(OC)c(OC)cc2c(=O)n1-c1ccc(Cl)cc1 |
| > 10000 | 110 | > 10000 |  |  |  | COC(=O)c1c(-c2cc(OC)c(OC)c(OC)c2)c2cc(OC)c(OC)cc2c(=O)n1-c1ccc(O)cc1 |
| 9500 | 3.1 | > 10000 | > 10000 | 7000 | 12 | COC(=O)c1c(-c2cc(OC)c(OC)c(OC)c2)c2ccc(OCc3ccncc3)cc2c(=O)n1-c1ccc(N)cc1.Cl.Cl |
| > 10000 | 8.5 |  |  |  |  | COC(=O)c1c(-c2cc(O)c(OC)c(OC)c2)c2ccc(OCc3ccccn3)cc2c(=O)n1-c1ccc(N)cc1.Cl.Cl |
| 3900 | 1.1 | > 10000 | > 10000 | 3600 | 9.5 | COC(=O)c1c(-c2cc(OC)c(OC)c(OC)c2)c2ccc(OCc3cccnc3)cc2c(=O)n1-c1ccc(N)cc1.Cl.Cl |
| 1300 | 1 |  | > 10000 |  | 7.9 | COC(=O)c1c(-c2cc(OC)c(OC)c(OC)c2)c2ccc(OCc3ccccn3)cc2c(=O)n1-c1ccc(N)cc1.Cl.Cl |
| > 10000 | 900 | > 10000 |  |  |  | COC(=O)c1nc(O)c2cc(OC)c(OC)cc2c1-c1cc(OC)c(OC)c(OC)c1 |
| > 10000 | > 10000 |  |  |  |  | COC(=O)c1c(-c2cc(OC)c(OC)c(OC)c2)c2cc(OC)c(OC)cc2c(=O)n1-c1ccc(OC)cc1 |
| > 10000 | 580 | > 10000 |  |  |  | COC(=O)c1c(-c2cc(OC)c(OC)c(OC)c2)c2cc(OC)c(OC)cc2c(=O)n1C1CCCC1 |
| 1000 | 20 | > 10000 |  |  |  | COC(=O)c1c(-c2cc(OC)c(OC)c(OC)c2)c2ccc(OC)cc2c(=O)n1-c1ccc(N)cc1.Cl |
| > 10000 | 2100 | > 10000 |  |  |  | COc1cc(-c2c(C(=O)N(C)C)n(-c3ccc(N)cc3)c(=O)c3cc(OCc4ccccn4)ccc23)cc(OC)c1OC.Cl.Cl |
| > 10000 | 230 | > 10000 |  |  |  | COC(=O)c1c(-c2cc(OC)c(OC)c(OC)c2)c2cc(OC)c(OC)cc2c(=O)n1C1CCCCC1 |
| > 10000 | 30 | > 10000 |  |  |  | COC(=O)c1c(-c2cc(OC)c(OC)c(OC)c2)c2cc(OC)c(OC)cc2c(=O)n1-c1ccccc1 |
| > 10000 | 5 | > 10000 |  |  |  | COC(=O)c1c(-c2cc(OC)c(OC)c(OC)c2)c2ccc(OCCc3ccccn3)cc2c(=O)n1-c1ccc(N)cc1 |
| > 10000 | 1900 | > 10000 |  |  |  | COc1cc(-c2c(C(=O)O)n(-c3ccc(N)cc3)c(=O)c3cc(OCc4ccccn4)ccc23)cc(OC)c1OC.Cl.Cl |

| IC50 [1] [nM] | IC50 [2] [nM] | IC50 [3] [nM] | IC50 [4] [nM] | IC50 [5] [nM] | EC30 [6] [nM] | SMILES |
| --- | --- | --- | --- | --- | --- | --- |
| > 10000 | 54 | > 10000 |  |  |  | COC(=O)c1c(-c2cc(OC)c(OC)c(OC)c2)c2cc(OC)c(OC)cc2c(=O)n1N1CCCCC1 |
| 3900 | 97 | > 10000 |  |  |  | COC(=O)c1c(-c2cc(OC)c(OC)c(OC)c2)c2cc(OC)ccc2c(=O)n1-c1ccc(N)cc1.Cl |
| 550 | 18 | > 10000 |  |  |  | CCOC(=O)c1c(-c2cc(OC)c(OC)c(OC)c2)c2ccc(OCc3ccccn3)cc2c(=O)n1-c1ccc(N)cc1.Cl.Cl |
| > 10000 | 26 | > 10000 |  |  |  | COC(=O)c1c(-c2cc(OC)c(OC)c(OC)c2)c2cc(OC)c(OC)cc2c(=O)n1N1CCOCC1 |
| > 10000 | 220 | > 10000 |  |  |  | CNC(=O)c1c(-c2cc(OC)c(OC)c(OC)c2)c2ccc(OCc3ccccn3)cc2c(=O)n1-c1ccc(N)cc1.Cl.Cl |
| 1100 | 0.39 | > 10000 | 3500 | 1700 | 37 | COC(=O)c1c(-c2cc(OC)c(C)c(OC)c2)c2ccc(OCc3ccccn3)cc2c(=O)n1-c1ccc(N)cc1.Cl.Cl |
| 2100 | 1.2 | > 10000 | > 10000 | 6100 | 130 | COC(=O)c1c(-c2cc(OC)c(OC)c(OC)c2)c2ccc(OCc3ccccc3)cc2c(=O)n1-c1ccc(N)cc1.Cl |
| 2100 | 230 | 8500 |  |  |  | COC(=O)c1c(-c2cc(OC)c(OC)c(OC)c2)c2cc(OC)c(OC)cc2c(=O)n1C |
| > 10000 | 21 | 4400 |  |  |  | COC(=O)c1c(-c2cc(OC)c(OC)c(OC)c2)c2cc(OC)c(OC)cc2c(=O)n1-c1ccc(N)cc1.Cl |
| > 10000 | 250 | > 10000 |  |  |  | COC(=O)c1c(-c2cc(OC)c(OC)c(OC)c2)c2cc(OC)c(OC)cc2c(=O)n1-c1cccc(N)c1.Cl |
| 2600 | 14 | > 10000 |  |  |  | COC(=O)c1c(-c2cc(OC)c(O)c(OC)c2)c2ccc(OCc3ccccn3)cc2c(=O)n1-c1ccc(N)cc1 |
| 460 | 0.22 | 8400 | 2800 | 750 | 44 | COC(=O)c1c(-c2cc(OC)c(Br)c(OC)c2)c2ccc(OCc3ccccn3)cc2c(=O)n1-c1ccc(N)cc1.Cl.Cl |
| > 10000 | 490 | > 10000 |  |  |  | COc1cc(-c2c(C(N)=O)n(-c3ccc(N)cc3)c(=O)c3cc(OCc4ccccn4)ccc23)cc(OC)c1OC.Cl.Cl |
| > 10000 | > 10000 | > 10000 |  |  |  | COC(=O)c1c(-c2cc(OC)c(OC)c(OC)c2)c2cc(OC)c(OC)cc2c(=O)n1-c1ccc(NC(C)=O)cc1 |
| > 10000 | 27 | > 10000 |  |  |  | CCOc1cc2c(-c3cc(OC)c(OC)c(OC)c3)c(C(=O)OC)n(-c3ccc(N)cc3)c(=O)c2cc1OCC.Cl |
| > 10000 | > 10000 | > 10000 |  |  |  | CNc1ccc(-n2c(C(=O)OC)c(-c3cc(OC)c(OC)c(OC)c3)c3cc(OC)c(OC)cc3c2=O)cc1 |
|  |  |  | > 10000 |  |  | CCCc1nn(C)c2c(=O)[nH]c(-c3cc(S(=O)(=O)N4CCN(C)CC4)ccc3OCC)nc12 |
